Our source for the Ki values is ChEMBL document CHEMBL1131417, “Characterization of novel N,N'-disubstituted piperazines as sigma receptor ligands” (J Med Chem, 1998).

The target in assay [1] is Sigma 2 receptor. Put plainly: Binding affinity was tested against sigma-2 receptor site in presence of dextrallorphan in rat liver membranes. Type of assay: cell membranes, Membrane. A digest of the protocol: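 Rat liver membranes (160 μg protein) incubated with 5 nM [3H]DTG plus 1 μM dextrallorphan to mask σ-1 sites, in Tris-HCl pH 8.0, 120 min at 25 °C. Twelve competitor concentrations spanning 0.05–10 000 nM or 0.5–100 000 nM. IC50 from iterative curve fit, converted to apparent Ki by Cheng–Prusoff. Mean ± SEM of 2–3 experiments, each in duplicate.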

Assay [2] has as its system Sigma 2 receptor. Put plainly: Binding affinity was tested against sigma-2 receptor in presence of dextrallorphan in rat liver membranes; NA =data not available. Type of assay: cell membranes, Membrane. In outline:
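Rat liver membranes (160 μg protein) were incubated with 5 nM [3H]DTG plus 1 μM dextrallorphan to mask σ-1 sites, in Tris-HCl pH 8.0, for 120 min at 25 °C. Twelve competitor concentrations spanned 0.05–10 000 nM or 0.5–100 000 nM. IC50 from curve fitting was converted to Ki by Cheng-Prusoff. Values are the mean ± SEM of 2–3 experiments, each run in duplicate.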

The structures appear in SMILES notation.

As for `NCCCCN1CCN(CCCc2ccccc2)CC1`, the Ki (commonly the equilibrium dissociation constant of an inhibitor or competing ligand from its target) at Sigma 2 receptor [1] was found to be 0.999 µM. On to `COc1ccccc1CCN1CCN(CCc2ccccc2OC)CC1`, for which, on Sigma 2 receptor [1], the inhibition constant (Ki) turned out to be 0.017 µM.

In the case of `COc1ccc(CCN2CCN(C(=O)Cc3ccc(OC)cc3)CC2)cc1`, the Ki on Sigma 2 receptor [1] is 0.744 µM.

On to `O=C(Cc1ccccc1[N+](=O)[O-])N1CCN(CCCc2ccccc2)CC1`, for which the Ki on Sigma 2 receptor [1] worked out at 0.076 µM. Turning to `COc1ccc(CCN2CCN(CCCc3ccccc3)CC2)cc1`, at Sigma 2 receptor [1], the Ki was determined as 0.029 µM.

As to `O=[N+]([O-])c1cccc(CCN2CCN(CCCc3ccccc3)CC2)c1`, the inhibition constant Ki at Sigma 2 receptor [1] came to 0.0094 µM.

Consider `COc1cccc(CCN2CCN(C(=O)Cc3cccc(OC)c3)CC2)c1`, for which the inhibitory constant (Ki) result with Sigma 2 receptor [2] is recorded as “Not Active”. Take `COc1ccc(CCN2CCN(CCc3ccc(OC)cc3)CC2)cc1`: on Sigma 2 receptor [1], the Ki stood at 0.099 µM. For `COc1cccc(CCN2CCN(CCc3cccc(OC)c3)CC2)c1`, the Ki on Sigma 2 receptor [1] came out at 0.029 µM.

Turning to `COc1ccccc1CC(=O)N1CCN(CCCc2ccccc2)CC1`, the Ki on Sigma 2 receptor [1] amounted to 0.294 µM. In the case of `Nc1ccc(CCN2CCN(CCCc3ccccc3)CC2)cc1`, the inhibition constant (Ki) on Sigma 2 receptor [1] was determined as 0.014 µM. Regarding `Nc1cccc(CCN2CCN(CCCc3ccccc3)CC2)c1`, on Sigma 2 receptor [1], the inhibition constant (Ki) stood at 0.037 µM. Regarding `CC(C)(C)OC(=O)NCCC(=O)N1CCN(CCCc2ccccc2)CC1`, the Ki on Sigma 2 receptor [1] came to 4.56 µM.

`Nc1ccccc1CCN1CCN(CCCc2ccccc2)CC1`: the Ki on Sigma 2 receptor [1] is 0.018 µM. On the same count and under the same terms, then `O=C(Cc1ccc(Cl)c(Cl)c1)N1CCN(CCCc2ccccc2)CC1`, with 0.078 µM; and `O=C(Cc1ccc([N+](=O)[O-])cc1)N1CCN(CCCc2ccccc2)CC1`, with 0.167 µM; and `COc1ccccc1CCN1CCN(CCCc2ccccc2)CC1`, with 0.0075 µM.

As to `COc1ccccc1CCN1CCN(C(=O)Cc2ccccc2OC)CC1`, at Sigma 2 receptor [1], the Ki is > 0.01 µM. On to `O=[N+]([O-])c1ccc(CCN2CCN(CCCc3ccccc3)CC2)cc1`, for which the inhibition constant (Ki) at Sigma 2 receptor [1] was determined as 0.025 µM.

As for `NCCN1CCN(CCCc2ccccc2)CC1`, at Sigma 2 receptor [1], the inhibition constant (Ki) was determined as 0.188 µM. On the same count and under the same terms, as for `NCCCC(=O)N1CCN(CCCc2ccccc2)CC1`, the figure is 3.84 µM; as for `O=C(Cc1cccc([N+](=O)[O-])c1)N1CCN(CCCc2ccccc2)CC1`, 0.065 µM; as for `CC(C)(C)OC(=O)NCCCC(=O)N1CCN(CCCc2ccccc2)CC1`, 0.126 µM. As for `Clc1ccc(CCN2CCN(CCCc3ccccc3)CC2)cc1Cl`, the Ki on Sigma 2 receptor [1] was 0.039 µM.

On to `O=[N+]([O-])c1ccccc1CCN1CCN(CCCc2ccccc2)CC1`, for which the Ki on Sigma 2 receptor [1] turned out to be 0.0049 µM. For `NCCC(=O)N1CCN(CCCc2ccccc2)CC1`, the inhibition constant Ki on Sigma 2 receptor [1] was 1.78 µM. Consider `COc1cccc(CCN2CCN(CCCc3ccccc3)CC2)c1`, for which the Ki at Sigma 2 receptor [1] was 0.01 µM. `COc1cccc(CC(=O)N2CCN(CCCc3ccccc3)CC2)c1`: the Ki on Sigma 2 receptor [1] turned out to be 0.206 µM. Take `COc1ccc(CC(=O)N2CCN(CCCc3ccccc3)CC2)cc1`: on Sigma 2 receptor [1], the Ki came out at 0.464 µM. For the compound `NCCCN1CCN(CCCc2ccccc2)CC1`, the Ki on Sigma 2 receptor [1] is 2 µM. For the compound `NCC(=O)N1CCN(CCCc2ccccc2)CC1`, on Sigma 2 receptor [1], the inhibition constant (Ki) was 0.303 µM.
